Measurements of several laboratories.
Protocols differ between the studies behind these lines.
Medium: plasma

| SMILES | system | conditions | half-life [h] |
| --- | --- | --- | --- |
| CC[C@H](C)[C@H](NC(=O)[C@@H]1CCCN1C(=O)CNC(=O)[C@H](Cc1ccccc1)NC(=O)[C@H](CC(N)=O)NC(=O)[C@H](CC(N)=O)NC(=O)[C@H](CO)NC(=O)[C@H](CO)NC(=O)[C@H](Cc1c[nH]cn1)NC(=O)[C@H](CCCNC(=N)N)NC(=O)[C@H](CC(C)C)NC(=O)[C@H](Cc1ccccc1)NC(=O)[C@H](CCC(=O)O)NC(=O)[C@H](C)NC(=O)[C@H](CC(C)C)NC(=O)[C@H](CCCNC(=N)N)NC(=O)[C@H](CCC(N)=O)NC(=O)[C@@H](NC(=O)[C@H](C)NC(=O)[C@@H]1CSSC[C@H](NC(=O)[C@H](CCCCN)NC(=O)CC[C@H](NC(=O)CCCCCCCCCCCCCCCCCCC(=O)O)C(=O)O)C(=O)N[C@@H](CC(N)=O)C(=O)N[C@@H]([C@@H](C)O)C(=O)N[C@@H](C)C(=O)N[C@@H]([C@@H](C)O)C(=O)N1)[C@@H](C)O)C(=O)N[C@@H](CC(C)C)C(=O)N1CCC[C@H]1C(=O)N1CCC[C@H]1C(=O)N[C@H](C(=O)N[C@@H](CC(N)=O)C(=O)N[C@H](C(=O)NCC(=O)N[C@@H](CO)C(=O)N[C@@H](CC(N)=O)C(=O)N[C@H](C(=O)N1CCC[C@H]1C(N)=O)[C@@H](C)O)C(C)C)[C@@H](C)O | male Sprague-Dawley rat | subcutaneous, 30 nmol/kg, single dose | 26.8 |
| CC[C@@H]([C@H](C)O)n1ncn(-c2ccc(N3CCN(c4ccc(OC[C@@H]5CO[C@@](Cn6cncn6)(c6ccc(F)cc6F)C5)cc4)CC3)cc2)c1=O | Sprague-Dawley rat | oral, 40 mg/kg | 15.7 |
| COc1cc(-c2cc(C(C)=O)n3ccccc23)c(OC)cc1Cn1ccnc1 | male Sprague-Dawley rat | oral, 5 mg/kg | 0.72 |
| NCCOCC(=O)N1CCC[C@H](C(=O)NCc2nc(-c3ccc(C(F)(F)F)cc3)cs2)C1 | male Sprague-Dawley rat | intravenous, 1 mg/kg | 4.4 |
| C=CC(=O)N1CCC[C@@H](n2nc(-c3ccc(Oc4ccccc4)cc3)c3c(N)ncnc32)C1 | male Wistar rat | oral, 40 mg/kg | 2.5 |
| CCCCC(=O)Nc1ccc(-c2ccc3ncn(CCC)c(=O)c3c2)cn1 | male rat | oral, 10 mg/kg | 1.09 |
| COCC(=O)N1CCC[C@H](C(=O)NCc2nc(-c3ccc(C#N)cc3)cs2)C1 | male Sprague-Dawley rat | oral, 3 mg/kg | 2.4 |
| C[C@H]1Oc2cc(cnc2N)-c2c(nn(C)c2C#N)CN(C)C(=O)c2ccc(F)cc21 | male Sprague-Dawley rat | oral, 10 mg/kg, single dose | 8.82 |
| CCOCC(=O)N1CCC[C@H](C(=O)NCc2nc(-c3ccc(C)nc3)cs2)C1 | male Sprague-Dawley rat | intravenous, 1 mg/kg | 2.1 |
| [2H]C([2H])([2H])NC(=O)c1cc(Oc2ccc(NC(=O)Nc3ccc(Cl)c(C(F)(F)F)c3)cc2)ccn1 | rat | oral, 40 mg/kg, single dose | 23.2 |
| COCC(=O)N1CCC[C@H](C(=O)NCc2nc(-c3ccccc3)cs2)C1 | male Sprague-Dawley rat | oral, 3 mg/kg | 3.9 |
| CONC(=O)c1cccc2c1cc(C)n2-c1nc2c(c(NCc3ccccc3)n1)CCCN2 | male Sprague-Dawley rat | intravenous, 1 mg/kg, single dose | 3.13 |
| Cc1cc(S(=O)(=O)NC2CC(N3CCN(CC4CCN(c5cccc6c5n(C)c(=O)n6C5CCC(=O)NC5=O)CC4)C4(CC4)C3)C2)ccc1Nc1ncc(C(F)(F)F)c(N2CCC[C@](C)(O)C2)n1 (some centres unmarked) | rat | intravenous, 2 mg/kg | 3.5 |
| O=C1CCC(N2Cc3cc(C4CCN(Cc5ccccc5)CC4)ccc3C2=O)C(=O)N1 (centres unmarked) | male Sprague-Dawley rat | oral, 3 mg/kg | 1.31 |
| CCONC(=O)N1CCC[C@H](C(=O)NCc2nc(-c3ccc(C#N)cc3)cs2)C1 | male Sprague-Dawley rat | oral, 3 mg/kg | 14 |
| C[C@@]12C[C@@]3(O)O[C@@H](O1)[C@]1(COC(=O)c4ccccc4)[C@H]3C[C@@]12O[C@@H]1O[C@H](CO)[C@@H](O)[C@H](O)[C@H]1O | male Sprague-Dawley rat | oral, 80 mg/kg | 11.4 |

| SMILES | system | conditions | half-life [h] |
| --- | --- | --- | --- |
| Cc1cc(S(=O)(=O)NC2CC(N3CCN(CC4CCN(c5cccc6c5n(C)c(=O)n6C5CCC(=O)NC5=O)CC4)CC3)C2)ccc1Nc1ncc(C(F)(F)F)c(N2CCC[C@](C)(O)C2)n1 (some centres unmarked) | rat | intravenous, 2 mg/kg | 5.1 |
| [2H]c1cc(C)c(NC(=O)c2cnc(Nc3cc(N4CCC(O)CC4)nc(C)n3)s2)c(Cl)c1 | male Sprague-Dawley rat | intravenous, 1 mg/kg | 1.9 |
| CC(=O)O[C@@H]1CC[C@@]2(C)[C@@H](CC[C@]3(C)[C@@H]2C(=O)C=C2[C@@H]4[C@@H](C)[C@H](C)CC[C@]4(C)CC[C@]23C)[C@@]1(C)C(=O)O | female Wistar rat | oral, 1 mg/kg, single dose | 9.9 |
| Cc1cc(S(=O)(=O)N[C@H]2CC[C@H](CN3CCN(c4ccc(C5CCC(=O)NC5=O)c(Cl)c4)CC3)CC2)ccc1Nc1ncc(C(F)(F)F)c(N2CCC[C@](C)(O)C2)n1 (some centres unmarked) | rat | intravenous, 2 mg/kg | 2.9 |
| CCCCCCCCCC(=O)N[C@@H](Cc1c[nH]c2ccccc12)C(=O)N[C@H](CC(N)=O)C(=O)N[C@@H](CC(=O)O)C(=O)N[C@@H]1C(=O)NCC(=O)N[C@@H](CCCN)C(=O)N[C@@H](CC(=O)O)C(=O)N[C@H](C)C(=O)N[C@@H](CC(=O)O)C(=O)NCC(=O)N[C@H](CO)C(=O)N[C@@H]([C@H](C)CC(=O)O)C(=O)N[C@@H](CC(=O)c2ccccc2N)C(=O)O[C@@H]1C | male Wistar rat | subcutaneous, 125 mg/kg, single dose | 2.6 |
| C[C@]1(O)CCCN(c2nc(Nc3ccc(S(=O)(=O)N[C@@H]4CCN(CC5CCN(c6ccc(C7CCC(=O)NC7=O)cc6F)CC5)C[C@H]4F)cc3F)ncc2C(F)(F)F)C1 (some centres unmarked) | rat | intravenous, 2 mg/kg | 5.1 |
| CCOCC(=O)N1CCC[C@H](C(=O)NCc2nc(-c3ccc(C#N)nc3)cs2)C1 | male Sprague-Dawley rat | oral, 3 mg/kg | 1.6 |
| CNS(=O)(=O)c1ccc(Nc2ncc3cc(Cl)c(=O)n(C4CCCC4)c3n2)c(C)c1 | rat | intravenous, 2 mg/kg | 1.2 |
| CNC(=O)c1cc(Oc2ccc(NC(=O)Nc3ccc(Cl)c(C(F)(F)F)c3)cc2)ccn1 | male Sprague-Dawley rat | oral, 100 mg/kg, single dose | 13.8 |
| Cc1cc(S(=O)(=O)NC2CC(N3CCN(CC4CCN(c5ccc6c(c5F)n(C)c(=O)n6C5CCC(=O)NC5=O)CC4)CC3)C2)ccc1Nc1ncc(C(F)(F)F)c(N2CCCC(C)(O)C2)n1 (centres unmarked) | rat | intravenous, 2 mg/kg | 7.2 |
| COc1nc(-c2cccc(-c3ccccc3)c2C)ccc1CNCCNC(=O)CCCCCCCCCCC(=O)N1CCN(CCNC(=O)c2cc3c(=O)n4cccc(C)c4nc3n(CCc3cccs3)c2=N)CC1 | male Sprague-Dawley rat | intravenous, 2 mg/kg | 5.8 |
| Cc1cc(S(=O)(=O)NC2CC(N3CCN(CC4CCN(c5ccc(NC6CCC(=O)NC6=O)cc5C)CC4)CC3)C2)ccc1Nc1ncc(C(F)(F)F)c(N2CCC[C@](C)(O)C2)n1 (some centres unmarked) | rat | intravenous, 2 mg/kg | 5.3 |
| Cc1nc(Nc2ncc(C(=O)Nc3c(C)cccc3Cl)s2)cc(N2CC[C@@H](N)C2)n1 | male Sprague-Dawley rat | intravenous, 1 mg/kg | 2.8 |
| C[C@]1(O)CCCN(c2nc(Nc3ccc(S(=O)(=O)N[C@H]4CC[C@H](CN5CCN(c6ccc(C7CCC(=O)NC7=O)c(F)c6)CC5)CC4)cc3F)ncc2C(F)(F)F)C1 (some centres unmarked) | rat | intravenous, 2 mg/kg | 6 |
| CC(C)(N)COCC(=O)N1CCC[C@H](C(=O)NCc2nc(-c3ccc(C(F)(F)F)cc3)cs2)C1 | male Sprague-Dawley rat | intravenous, 1 mg/kg | 7.2 |
| CCN(CC)Cc1ccc2cc(COC(=O)Nc3ccc(C(=O)NO)cc3)ccc2c1 | male Sprague-Dawley rat | oral, 10 mg/kg | 19.7 |
